The source made the active and inactive calls. No cut-off for these calls is given here.

Consider five molecules from ChEMBL document CHEMBL4334435, “A focused structure-activity relationship study of psoralen-based immunoproteasome inhibitors” (Medchemcomm, 2019).

Series [1] has as its target T1, Proteasome subunit beta type-8 (Homo sapiens, UniProt P28062).
T1 sequence (P28062 whole entry): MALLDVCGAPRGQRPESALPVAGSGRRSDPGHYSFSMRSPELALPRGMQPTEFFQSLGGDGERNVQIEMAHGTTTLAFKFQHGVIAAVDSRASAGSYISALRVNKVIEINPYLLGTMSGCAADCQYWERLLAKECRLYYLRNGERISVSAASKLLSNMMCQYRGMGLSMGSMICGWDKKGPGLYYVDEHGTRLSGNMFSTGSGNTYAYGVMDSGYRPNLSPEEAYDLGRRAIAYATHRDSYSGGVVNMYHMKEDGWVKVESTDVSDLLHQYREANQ
In words: Inhibition of human immunoproteasome beta 5i subunit using Suc-LLVY-AMC as substrate preincubated for 30 mins followed by substrate addition and measured for 120 mins by fluorescence based assay.

In series [2] the target is T2, Proteasome subunit beta type-8 (Homo sapiens) (UniProt P28062).
T2 sequence (whole entry): T1 sequence (P28062 whole entry)
Description: Irreversible inhibition of human immunoproteasome beta 5i subunit assessed as recovery of enzyme activity at 1060 nM using Suc-LLVY-AMC as substrate preincubated for 30 mins followed by 100-fold diluted substrate addition by rapid dilution assay relative to control. Also on record: scale not given: the % may be the effect or the level left.

Series [3] deals with T3, Proteasome subunit beta type-10 (Homo sapiens) (UniProt P40306).
T3 sequence (whole entry): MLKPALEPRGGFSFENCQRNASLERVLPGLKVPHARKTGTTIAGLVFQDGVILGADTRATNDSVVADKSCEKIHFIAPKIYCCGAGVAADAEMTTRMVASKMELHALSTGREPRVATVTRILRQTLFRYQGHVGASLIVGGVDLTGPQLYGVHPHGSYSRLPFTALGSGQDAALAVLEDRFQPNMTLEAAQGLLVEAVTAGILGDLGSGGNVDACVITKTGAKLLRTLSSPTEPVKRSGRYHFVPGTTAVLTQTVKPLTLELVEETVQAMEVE
In words: Inhibition of human immunoproteasome beta 2i subunit at 10 uM using Boc-LRR-AMC as substrate preincubated for 30 mins followed by substrate addition measured for 120 mins by fluorescence based assay. The method, boiled down:
(§1)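 Purified human immunoproteasome or constitutive proteasome subunit activities measured with fluorogenic substrates in presence of 10 μM compound; reported as residual activity.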

Series [4] concerns the target T4, Proteasome subunit beta type-9 (Homo sapiens) (UniProt P28065).
T4 sequence (whole entry): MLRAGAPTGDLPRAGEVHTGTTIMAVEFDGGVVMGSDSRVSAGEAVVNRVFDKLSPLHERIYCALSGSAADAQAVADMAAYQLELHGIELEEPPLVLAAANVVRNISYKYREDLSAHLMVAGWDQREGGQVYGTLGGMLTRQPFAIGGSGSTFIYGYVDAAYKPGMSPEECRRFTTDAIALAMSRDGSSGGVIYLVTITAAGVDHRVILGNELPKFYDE
In words: Inhibition of human immunoproteasome beta 1i subunit at 10 uM using Ac-PAL-AMC as substrate preincubated for 30 mins followed by substrate addition measured for 120 mins by fluorescence based assay. The gist of the method:
as §1

Series [5] concerns the target T5, Proteasome Macropain subunit MB1 (Homo sapiens, UniProt P28074).
T5 sequence (P28074 whole entry): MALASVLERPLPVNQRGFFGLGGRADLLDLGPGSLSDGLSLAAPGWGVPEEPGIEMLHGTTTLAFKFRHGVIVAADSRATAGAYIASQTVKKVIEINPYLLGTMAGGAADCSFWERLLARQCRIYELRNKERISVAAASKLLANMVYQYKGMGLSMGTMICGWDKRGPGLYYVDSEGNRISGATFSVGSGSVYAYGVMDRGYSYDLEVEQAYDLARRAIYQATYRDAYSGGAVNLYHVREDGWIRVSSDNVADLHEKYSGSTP
Description: Inhibition of human constitutive proteasome beta 5 subunit at 10 uM using Suc-LLVY-AMC as substrate preincubated for 30 mins followed by substrate addition measured for 120 mins by fluorescence based assay. The following applies: 2 h. The gist of the method: as §1

The target of series [6] is T1, Proteasome subunit beta type-8. Description: Inhibition of 20S immunoproteasome beta 5 chymotrypsin-like activity in human THP-1 cell lysates using Suc-LLVY-AMC as substrate preincubated for 30 mins followed by substrate addition and measured for 90 mins by fluorescence based assay. It counts as subcellular, Lysate. The gist of the method: (§2)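 Compounds incubated with cell lysates (HeLa: predominantly constitutive proteasome; THP-1: high immunoproteasome) and beta5 activity read with fluorogenic Suc-LLVY-AMC; IC50 determined.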

The target in series [7] is T2, Proteasome subunit beta type-8 (Homo sapiens). Description: Inhibition of 26S immunoproteasome beta 5 chymotrypsin-like activity in human THP-1 intact cells using […] as substrate after 2 hrs by luciferase based assay. Format: cell-based.
Series [8] shares this target. In words: Inhibition of 26S immunoproteasome beta 5 chymotrypsin-like activity in human HeLa intact cells using […] as substrate after 2 hrs by luciferase based assay. Format: cell-based.
For series [9], the system named is PBMC. In words: Inhibition of LPS-induced IL-6 secretion in human PBMC at 10 uM preincubated for 1 hr followed by LPS addition and measured after 24 hrs by cytometric bead array-based FACS analysis. Format: functional, cell-based. A general note: In flow cytometry, cells or beads pass a laser one at a time.
Series [10] has as its system PBMC. In words: Inhibition of LPS-induced IL-10 secretion in human PBMC at 10 uM preincubated for 1 hr followed by LPS addition and measured after 24 hrs by cytometric bead array-based FACS analysis. Format: functional, cell-based.
In series [11] the test system is PBMC. In words: Inhibition of LPS-induced IL-1beta production in human PBMC at 10 uM preincubated for 1 hr followed by LPS addition and measured after 24 hrs by cytometric bead array-based FACS analysis. It counts as functional, cell-based.
The subject of series [12] is PBMC. In words: Inhibition of LPS-induced IL-8 production in human PBMC at 10 uM preincubated for 1 hr followed by LPS addition and measured after 24 hrs by cytometric bead array-based FACS analysis. Format: functional, cell-based.
The test system of series [13] is PBMC. In words: Inhibition of LPS-induced IL-12p70 production in human PBMC at 10 uM preincubated for 1 hr followed by LPS addition and measured after 24 hrs by cytometric bead array-based FACS analysis. Format: functional, cell-based.
For series [14], the system named is PBMC. In words: Inhibition of LPS-induced TNFalpha production in human PBMC at 10 uM preincubated for 1 hr followed by LPS addition and measured after 24 hrs by cytometric bead array-based FACS analysis. Format: functional, cell-based.
In series [15] the target is T2, Proteasome subunit beta type-8 (Homo sapiens). Description: Time-dependent inhibition of human immunoproteasome beta 5i subunit assessed as increase in IC50 value using Suc-LLVY-AMC as substrate co-incubated with substrate without preincubation by fluorescence based analysis relative to 30 mins preincubated compound-treated control. The method, boiled down: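 IC50 against immunoproteasome beta5i (Suc-LLVY-AMC) determined without pre-incubating compound with enzyme before substrate addition, compared against pre-incubated assay.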

The target is the same in series [16]. Description: Inhibition of 20S immunoproteasome beta 5 chymotrypsin-like activity in human HeLa cell lysates using Suc-LLVY-AMC as substrate preincubated for 30 mins followed by substrate addition and measured for 90 mins by fluorescence based assay. It counts as subcellular. The following applies: Lysate. The method, boiled down: as §2
Series [17] has as its target T6, Proteasome subunit beta type-10 (Homo sapiens, UniProt P40306).
T6 sequence (P40306 whole entry): T3 sequence (whole entry)
In words: Inhibition of human immunoproteasome beta 2i subunit using Boc-LRR-AMC as substrate preincubated for 30 mins followed by substrate addition measured for 120 mins by fluorescence based assay.

Series [18] deals with T7, Proteasome subunit beta type-9 (Homo sapiens, UniProt P28065).
T7 sequence (P28065 whole entry): T4 sequence (whole entry)
In words: Inhibition of human immunoproteasome beta 1i subunit using Ac-PAL-AMC as substrate preincubated for 30 mins followed by substrate addition measured for 120 mins by fluorescence based assay.

The target of series [19] is T5, Proteasome Macropain subunit MB1. In words: Inhibition of human constitutive proteasome beta 5 subunit using Suc-LLVY-AMC as substrate preincubated for 30 mins followed by substrate addition measured for 120 mins by fluorescence based assay.
The species named for the next series is Homo sapiens. In words: Selectivity ratio of IC50 for human constitutive proteasome beta 5 subunit to IC50 for human immunoproteasome beta 5i subunit.
Series [20] has as its target T2, Proteasome subunit beta type-8 (Homo sapiens). Description: Reversible inhibition of human immunoproteasome beta 5i subunit assessed as recovery of enzyme activity at 45 nM using Suc-LLVY-AMC as substrate preincubated for 30 mins followed by 100-fold diluted substrate addition by rapid dilution assay relative to control. The arrangement: scale not given: the % may be the effect or the level left.

Series [21] relates to PBMC. In words: Inhibition of LPS-induced IL-8 production in human PBMC at 50 nM preincubated for 1 hr followed by LPS addition and measured after 24 hrs by cytometric bead array-based FACS analysis. It counts as functional, cell-based.
The test system of series [22] is PBMC. Description: Inhibition of LPS-induced IL-1beta production in human PBMC at 50 nM preincubated for 1 hr followed by LPS addition and measured after 24 hrs by cytometric bead array-based FACS analysis. It counts as functional, cell-based.
The test system of series [23] is PBMC. Description: Inhibition of LPS-induced IL-6 secretion in human PBMC at 50 nM preincubated for 1 hr followed by LPS addition and measured after 24 hrs by cytometric bead array-based FACS analysis. It counts as functional, cell-based.
In series [24] the test system is PBMC. Description: Inhibition of LPS-induced IL-10 secretion in human PBMC at 50 nM preincubated for 1 hr followed by LPS addition and measured after 24 hrs by cytometric bead array-based FACS analysis. It counts as functional, cell-based.
Series [25] concerns PBMC. Description: Inhibition of LPS-induced IL-12p70 production in human PBMC at 50 nM preincubated for 1 hr followed by LPS addition and measured after 24 hrs by cytometric bead array-based FACS analysis. It counts as functional, cell-based.
Series [26] has as its system PBMC. Description: Inhibition of LPS-induced TNFalpha production in human PBMC at 50 nM preincubated for 1 hr followed by LPS addition and measured after 24 hrs by cytometric bead array-based FACS analysis. It counts as functional, cell-based.

Take `Cc1c(-c2nsc(=O)o2)c(=O)oc2cc3occ(C4CCCCC4)c3cc12`: the IC50 in series [1] was 106 nM; in [6], 1010 nM; in series [17], “Nd(Insoluble)”; in series [18], “Nd(Insoluble)”; in series [19] it was “Nd(Insoluble)”. The Activity in series [2] is 22%. In addition, the inhibition entry (in [3]; in series [4]; in [7]; in series [8]; in the series with PBMC [11]; in the series on PBMC [12]) was “inactive” throughout. Moreover, the inhibition entry with PBMC [13] and with PBMC [14] was “inactive” in each case. In series [5], the “inhibition (INH)” value was “Not Active”. Besides, the inhibition result (in the series on PBMC [9]; in the series with PBMC [10]; in series [15]; in [16]) was “Active” in each case.

Take `Cc1c(-c2nsc(=O)o2)c(=O)oc2cc3occ(-c4cccs4)c3cc12`: the IC50 in series [1] is 141 nM; in series [17], “Nd(Insoluble)”; in series [18], “Nd(Insoluble)”; in series [19], “Nd(Insoluble)”. Also, the inhibition entry in [3] and in [4] was “inactive” each time. Besides, the “inhibition (INH)” value in [5] was “Not Active”. Also, the inhibition entry in [15] was “Active”.

In turn, `Cc1c(-c2nsc(=O)o2)c(=O)oc2cc3occ(-c4ccccc4)c3cc12` showed an IC50 in [1] of 13 nM. The Ratio IC50 in the series filed under Homo sapiens stood at 80.

Consider `CCc1ccc(-c2coc3cc4oc(=O)c(-c5nsc(=O)o5)c(C)c4cc23)cc1`, for which the IC50 in [1] is 174 nM; in series [6], 1530 nM; in [17] it was “Nd(Insoluble)”; in series [18], “Nd(Insoluble)”; in series [19], “Nd(Insoluble)”. Also, the inhibition result (in series [3]; in series [4]; in series [7]; in series [8]; with PBMC [11]; with PBMC [12]) was “inactive” each time. Moreover, the inhibition result in the series with PBMC [13] and in the series with PBMC [14] was “inactive” throughout. Further, in [5], the “inhibition (INH)” value is on record as “Not Active”. Moreover, the inhibition entry (in the series with PBMC [9]; in the series with PBMC [10]; in series [15]; in series [16]) was “Active” in each case.

Take `CC(C)(C)ONC(=O)C[C@H](NC(=O)CCc1ccccc1)C(=O)N[C@@H](Cc1ccc(F)cc1)C(=O)NCc1cccc2ccccc12`: the Activity in series [20] came out at 100%. For the same molecule, the inhibition entry in the series with PBMC [21], in the series with PBMC [22], in the series with PBMC [25] and in the series with PBMC [26] was “inactive” throughout. Moreover, the inhibition result in the series with PBMC [23] and with PBMC [24] was “Active” each time.

By IC50 is commonly meant the point on the concentration scale where inhibition reaches its midpoint.
